Measurements from ChEMBL document CHEMBL1148843, “High-throughput screening affords novel and selective trypanothione reductase inhibitors with anti-trypanosomal activity” (Bioorg Med Chem Lett, 2007).

Columns and labels:
Trypanothione reductase = Trypanothione reductase (Trypanosoma brucei brucei, UniProt P39051); assay: Inhibition of TR by DTNB-coupled assay
How it was run: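 Trypanothione reductase in 40 mM potassium HEPES pH 7.4, 1 mM EDTA with 4.22 µM trypanothione disulfide, 70.3 µM DTNB, 2.81 mU/mL TR. Compounds added from DMSO stocks, tested over 1.91 ng/mL to 31.2 µg/mL. NADPH added to start the reaction, 135 µM in the added solution. Plates incubated 60 min at 30°C, absorbance read at 405 nm. IC50 values determined.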

[1] = biological target: T1, Glutathione reductase, mitochondrial (Homo sapiens, UniProt P00390); assay: Inhibition of human GR
T1 sequence (P00390 whole entry): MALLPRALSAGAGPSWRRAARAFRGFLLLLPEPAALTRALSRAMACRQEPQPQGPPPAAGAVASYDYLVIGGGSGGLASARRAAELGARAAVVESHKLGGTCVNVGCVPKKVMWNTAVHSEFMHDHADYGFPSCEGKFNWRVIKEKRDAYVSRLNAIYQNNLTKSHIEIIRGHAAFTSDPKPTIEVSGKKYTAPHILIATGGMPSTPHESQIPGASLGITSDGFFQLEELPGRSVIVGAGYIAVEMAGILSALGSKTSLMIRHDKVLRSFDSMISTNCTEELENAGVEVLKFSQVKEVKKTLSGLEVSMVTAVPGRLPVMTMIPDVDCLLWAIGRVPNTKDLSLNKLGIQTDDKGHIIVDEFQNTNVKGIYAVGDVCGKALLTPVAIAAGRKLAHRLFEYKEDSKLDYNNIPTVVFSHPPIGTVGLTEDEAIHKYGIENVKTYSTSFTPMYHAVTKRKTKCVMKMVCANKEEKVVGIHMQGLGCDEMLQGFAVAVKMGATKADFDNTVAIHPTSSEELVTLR

[2] = Selectivity for TR over human GR
Trypanosoma brucei = assay: Antiproliferative activity against Trypanosoma brucei; assay type: functional, organism-based
How it was run: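 Bloodstream T. b. brucei S427 seeded at 10^3 cells/ml in HMI9 medium, 0.5% DMSO, inhibitor 50 to 0.2 μM serially diluted from 10 mM DMSO stocks. Incubated 72 h, 37 °C, 5% CO2, humidified. Then 45 μM resazurin added, further 4 h, resorufin fluorescence read (ex 528, em 590 nm). Triplicates, three separate occasions; weighted means ± SEM.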

Chain of Trypanothione reductase (P39051 whole entry): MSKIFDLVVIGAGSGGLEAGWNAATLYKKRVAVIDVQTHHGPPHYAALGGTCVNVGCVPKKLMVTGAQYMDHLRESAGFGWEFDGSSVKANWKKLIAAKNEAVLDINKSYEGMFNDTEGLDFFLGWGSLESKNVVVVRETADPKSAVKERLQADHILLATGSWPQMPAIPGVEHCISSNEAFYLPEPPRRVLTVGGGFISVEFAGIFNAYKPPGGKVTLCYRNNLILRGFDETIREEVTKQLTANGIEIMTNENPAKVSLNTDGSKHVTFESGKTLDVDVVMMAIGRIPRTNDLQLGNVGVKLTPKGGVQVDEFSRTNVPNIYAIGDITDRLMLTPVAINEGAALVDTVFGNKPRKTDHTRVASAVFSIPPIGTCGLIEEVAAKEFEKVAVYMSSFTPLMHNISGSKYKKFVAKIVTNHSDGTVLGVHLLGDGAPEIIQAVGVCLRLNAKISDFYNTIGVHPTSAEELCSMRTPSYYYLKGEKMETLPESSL

IC50 (Trypanosoma brucei) | SMILES | IC50 (Trypanothione reductase) | IC50 [1] | Ratio IC50 [2] | EC50 (Trypanosoma brucei)
 | CS(=O)(=O)c1ccc(C(=O)CCN2CCCCC2)cc1 | 7.8 µM | 105 µM | 13 | 0.95 µM
 | CC(C)c1cc(CN(C)C)cc(C(C)C)c1O | 11.8 µM | 79.3 µM | 6.7 | > 50 µM
 | CCCCOC(=O)c1ccc(NCCC(=O)c2cccc([N+](=O)[O-])c2)cc1 | 2.4 µM | > 135 µM |  | 0.96 µM
 | O=C(CCNc1ccccc1)c1cccc([N+](=O)[O-])c1 | 1.7 µM | 58 µM | 35 | 1.01 µM
 | CN(C)CCC(=O)c1cccc([N+](=O)[O-])c1 | 0.34 µM | 20.3 µM | 59 | 0.68 µM
 | CC(C)(C)c1cc(CN2CCCCCC2)cc(C(C)(C)C)c1O | 38.8 µM | > 155 µM |  | 3.3 µM
 | CCc1ccc(NCCC(=O)c2ccc(Cl)c(Cl)c2)cc1 | 107 µM | > 157 µM |  | 1.65 µM
 | CN(C)CCC(=O)c1ccc(S(C)(=O)=O)cc1 | 2.9 µM | 20.4 µM | 7 | 0.55 µM
 | CN(C)CCC(=O)c1ccc(Cl)c(Cl)c1 | 3.3 µM | 64.8 µM | 20 | 1 µM
0.0046 µM | N=C(N)c1ccc(OCCCCCOc2ccc(C(=N)N)cc2)cc1 [PENTAMIDINE] |  |  |  | 
 | O=C(CCN1CCOCC1)c1ccc(Cl)cc1 | 148 µM | > 212 µM |  | 0.98 µM
 | CC(C)(C)c1cc(CNCCO)cc(C(C)(C)C)c1O | 2 µM | 24.9 µM | 13 | 3.01 µM
 | Cc1cccc(NCCC(=O)c2cccc([N+](=O)[O-])c2)c1C | 1.5 µM | 86.3 µM | 58 | 0.15 µM
 | O=C(CCNc1cccc(F)c1)c1cccc([N+](=O)[O-])c1 | 3.3 µM | > 173 µM |  | 0.82 µM
